Measurements taken from ChEMBL document CHEMBL1287648, “Development of 3-aryl-1-isoquinolinamines as potent antitumor agents based on CoMFA” (Eur J Med Chem, 2010).

Legend:
[1] = tested on: A549; test: Cytotoxicity against human A549 cells by sulforhodamine B method; type: functional, cell-based
[2] = tested on: MDA-MB-231; test: Cytotoxicity against human MDA-MB-231 cells by sulforhodamine B method; type: functional, cell-based
[3] = tested on: PANC-1; test: Cytotoxicity against human PANC1 cells by sulforhodamine B method; type: functional, cell-based
[4] = tested on: HCT-116; test: Cytotoxicity against human HCT116 cells by sulforhodamine B method; type: functional, cell-based
[5] = tested on: PC-3; test: Cytotoxicity against human PC3 cells by sulforhodamine B method; type: functional, cell-based
[6] = tested on: OVCAR-3; test: Cytotoxicity against human OVCAR-3 cells by sulforhodamine B method; type: functional, cell-based
[7] = tested on: SK-MEL-28; test: Cytotoxicity against human SK-MEL-28 cells by sulforhodamine B method; type: functional, cell-based
[8] = tested on: CAKI-1; test: Cytotoxicity against human Caki1 cells by sulforhodamine B method; type: functional, cell-based
[9] = tested on: SNB-19; test: Cytotoxicity against human SNB19 cells by sulforhodamine B method; type: functional, cell-based
[10] = tested on: HeLa; test: Cell cycle arrest in human HeLa cells assessed as accumulation at G1 phase at 50 nM after 24 hrs using propidium iodide staining by flow cytometry relative to control; type: functional
How it was run: (§1)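 HeLa cells exposed 24 h to compound (50–500 nM range) or left untreated, then washed and harvested. DNA was stained with propidium iodide and cell-cycle phase distribution measured by flow cytometry.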

[11] = tested on: HeLa; test: Cell cycle arrest in human HeLa cells assessed as accumulation at S phase at 50 nM after 24 hrs using propidium iodide staining by flow cytometry relative to control; type: functional; how it was run: as §1
[12] = tested on: HeLa; test: Cell cycle arrest in human HeLa cells assessed as accumulation at G2/M phase at 50 nM after 24 hrs using propidium iodide staining by flow cytometry relative to control; type: functional; how it was run: as §1
[13] = tested on: HeLa; test: Cell cycle arrest in human HeLa cells assessed as accumulation at G1 phase at 100 nM after 24 hrs using propidium iodide staining by flow cytometry relative to control; type: functional; how it was run: as §1
[14] = tested on: HeLa; test: Cell cycle arrest in human HeLa cells assessed as accumulation at S phase at 100 nM after 24 hrs using propidium iodide staining by flow cytometry relative to control; type: functional; how it was run: as §1
[15] = tested on: HeLa; test: Cell cycle arrest in human HeLa cells assessed as accumulation at G2/M phase at 100 nM after 24 hrs using propidium iodide staining by flow cytometry relative to control; type: functional; how it was run: as §1
[16] = tested on: HeLa; test: Cell cycle arrest in human HeLa cells assessed as accumulation at G1 phase at 200 nM after 24 hrs using propidium iodide staining by flow cytometry relative to control; type: functional; how it was run: as §1
[17] = tested on: HeLa; test: Cell cycle arrest in human HeLa cells assessed as accumulation at S phase at 200 nM after 24 hrs using propidium iodide staining by flow cytometry relative to control; type: functional; how it was run: as §1
[18] = tested on: HeLa; test: Cell cycle arrest in human HeLa cells assessed as accumulation at G2/M phase at 200 nM after 24 hrs using propidium iodide staining by flow cytometry relative to control; type: functional; how it was run: as §1
[19] = tested on: HeLa; test: Cell cycle arrest in human HeLa cells assessed as accumulation at G1 phase at 300 nM after 24 hrs using propidium iodide staining by flow cytometry relative to control; type: functional; how it was run: as §1
[20] = tested on: HeLa; test: Cell cycle arrest in human HeLa cells assessed as accumulation at S phase at 300 nM after 24 hrs using propidium iodide staining by flow cytometry relative to control; type: functional; how it was run: as §1
[21] = tested on: HeLa; test: Cell cycle arrest in human HeLa cells assessed as accumulation at G2/M phase at 300 nM after 24 hrs using propidium iodide staining by flow cytometry relative to control; type: functional; how it was run: as §1
[22] = tested on: HeLa; test: Cell cycle arrest in human HeLa cells assessed as accumulation at G1 phase at 500 nM after 24 hrs using propidium iodide staining by flow cytometry relative to control; type: functional; how it was run: as §1
[23] = tested on: HeLa; test: Cell cycle arrest in human HeLa cells assessed as accumulation at S phase at 500 nM after 24 hrs using propidium iodide staining by flow cytometry relative to control; type: functional; how it was run: as §1
[24] = tested on: HeLa; test: Cell cycle arrest in human HeLa cells assessed as accumulation at G2/M phase at 500 nM after 24 hrs using propidium iodide staining by flow cytometry relative to control; type: functional; how it was run: as §1
[25] = tested on: HeLa; test: Induction of apoptosis in human HeLa cells at 50 nM after 24 hrs using propidium iodide/annexin V staining by flow cytometry relative to control; type: functional
How it was run: (§2)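 Annexin V/PI apoptosis assay: HeLa cells given compound (50–500 nM, 24 h) or no treatment, then co-stained with FITC-annexin V and propidium iodide. Phosphatidylserine externalization was scored by flow cytometry, with early apoptotic (annexin V-positive) and late apoptotic quadrants read separately.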

[26] = tested on: HeLa; test: Induction of apoptosis in human HeLa cells at 100 nM after 24 hrs using propidium iodide/annexin V staining by flow cytometry relative to control; type: functional; how it was run: as §2
[27] = tested on: HeLa; test: Induction of apoptosis in human HeLa cells at 200 nM after 24 hrs using propidium iodide/annexin V staining by flow cytometry relative to control; type: functional; how it was run: as §2
[28] = tested on: HeLa; test: Induction of apoptosis in human HeLa cells at 300 nM after 24 hrs using propidium iodide/annexin V staining by flow cytometry relative to control; type: functional; how it was run: as §2
[29] = tested on: HeLa; test: Induction of apoptosis in human HeLa cells at 500 nM after 24 hrs using propidium iodide/annexin V staining by flow cytometry relative to control; type: functional; how it was run: as §2

SMILES	IC50 [1] [nM]	IC50 [2] [nM]	IC50 [3] [nM]	IC50 [4] [nM]	IC50 [5] [nM]	IC50 [6] [nM]	IC50 [7] [nM]	IC50 [8] [nM]	IC50 [9] [nM]	further results
COc1ccc(-c2cc3c(N(C)C)cccc3c(N)n2)cc1OC	> 10000	> 10000	> 10000	> 10000	> 10000	> 10000	> 10000	> 10000	> 10000	–
CN(C)c1cccc2c(N)nc(-c3ccccc3)cc12	> 10000	> 10000	> 10000	> 10000	> 10000	> 10000	> 10000	> 10000	> 10000	–
COc1ccc(-c2cc3cc(C)ccc3c(N)n2)cc1OC	562	660	1750	850	2690	570	1410	510	2150	–
Cc1ccc2c(N)nc(-c3ccccc3C)cc2c1	162	–	–	–	–	–	–	–	–	–
COc1cccc(-c2cc3cc(OC)c(OC)cc3c(N)n2)c1	759	140	190	160	180	74	230	170	220	Activity [10]: 48.83%; Activity [11]: 15.37%; Activity [12]: 35.8%; Activity [13]: 35.29%; Activity [14]: 16.12%; Activity [15]: 48.59%; Activity [16]: 15.58%; Activity [17]: 11.36%; Activity [18]: 73.06%; Activity [19]: 10.26%; Activity [20]: 6.6%; Activity [21]: 83.14%; Activity [22]: 8.25%; Activity [23]: 4.77%; Activity [24]: 86.98%; Activity [25]: 5.92%; Activity [26]: 6.14%; Activity [27]: 8.8%; Activity [28]: 9.78%; Activity [29]: 12.52%
COc1cc2cc(-c3ccccc3)nc(N)c2cc1OC	129	440	670	520	580	270	750	590	710	–
COc1ccc(-c2cc3cc(C)ccc3c(N)n2)c(C)c1	170	150	240	170	250	170	290	120	280	–
Cc1ccc2c(N)nc(-c3c(C)cccc3C)cc2c1	380	140	210	170	240	160	230	120	240	–
Cc1ccccc1-c1cc2c(N(C)C)cccc2c(N)n1	> 10000	> 10000	> 10000	> 10000	> 10000	> 10000	> 10000	> 10000	> 10000	–
COc1cc(OC)cc(-c2cc3cc(OC)c(OC)cc3c(N)n2)c1	282	400	700	770	720	190	690	540	400	–
COc1cccc(-c2cc3ccc(C)cc3c(N)n2)c1	447	170	470	210	420	240	410	140	480	–
Cc1ccc2c(N)nc(-c3ccc4c(c3)OCO4)cc2c1	141	130	220	160	190	160	220	110	230	–
COc1cc2cc(-c3ccccc3C)nc(N)c2cc1OC	437	540	830	780	1250	380	910	670	560	–
COc1cccc(-c2cc3cc(C)ccc3c(N)n2)c1	107	570	1280	590	1190	470	720	690	750	–
Cc1cccc(-c2cc3cc(C)ccc3c(N)n2)c1	182	150	200	180	220	150	250	160	210	–
Cc1ccc2cc(-c3ccccc3C)nc(N)c2c1	53.7	75	200	120	260	100	180	140	160	–
